The values below come from ChEMBL document CHEMBL5365542, “Difluoromethyl-1,3,4-oxadiazoles Are Selective, Mechanism-Based, and Essentially Irreversible Inhibitors of Histone Deacetylase 6” (J Med Chem, 2023).

Assay [1] addresses T1, Histone deacetylase 6 (Danio rerio) (UniProt F8W4B7).
T1 sequence (whole entry): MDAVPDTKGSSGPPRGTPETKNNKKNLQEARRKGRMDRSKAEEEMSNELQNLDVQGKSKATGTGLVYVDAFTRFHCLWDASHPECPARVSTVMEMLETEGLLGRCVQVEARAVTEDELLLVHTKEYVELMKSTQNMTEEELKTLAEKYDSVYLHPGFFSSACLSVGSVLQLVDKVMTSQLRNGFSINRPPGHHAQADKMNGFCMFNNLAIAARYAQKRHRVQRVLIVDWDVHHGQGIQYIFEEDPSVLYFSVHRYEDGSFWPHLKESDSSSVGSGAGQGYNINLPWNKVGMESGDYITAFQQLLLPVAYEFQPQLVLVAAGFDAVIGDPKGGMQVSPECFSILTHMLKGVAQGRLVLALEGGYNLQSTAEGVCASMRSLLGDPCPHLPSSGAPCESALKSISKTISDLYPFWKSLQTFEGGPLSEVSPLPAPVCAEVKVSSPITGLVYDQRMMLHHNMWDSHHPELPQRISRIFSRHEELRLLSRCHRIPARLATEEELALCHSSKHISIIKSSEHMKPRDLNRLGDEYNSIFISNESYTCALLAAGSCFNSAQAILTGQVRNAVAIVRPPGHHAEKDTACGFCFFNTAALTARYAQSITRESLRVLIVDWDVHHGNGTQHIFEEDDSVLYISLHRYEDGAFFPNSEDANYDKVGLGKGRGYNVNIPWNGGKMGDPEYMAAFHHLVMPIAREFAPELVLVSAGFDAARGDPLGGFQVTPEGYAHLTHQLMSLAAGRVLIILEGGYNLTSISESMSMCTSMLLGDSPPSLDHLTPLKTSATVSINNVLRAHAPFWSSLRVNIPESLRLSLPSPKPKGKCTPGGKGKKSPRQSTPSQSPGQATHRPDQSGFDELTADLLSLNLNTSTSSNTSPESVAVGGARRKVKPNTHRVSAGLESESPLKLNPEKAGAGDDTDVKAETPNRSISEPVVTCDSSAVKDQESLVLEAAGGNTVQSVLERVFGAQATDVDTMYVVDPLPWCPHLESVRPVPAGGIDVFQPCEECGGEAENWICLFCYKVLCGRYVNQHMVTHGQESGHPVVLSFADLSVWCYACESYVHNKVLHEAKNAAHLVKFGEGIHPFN
In words: Irreversible inhibition of Danio rerio HDAC6 catalytic domain 2 assessed as enzyme catalysed ring opening by measuring 2-(Benzylamino)pyrimidine-5-carbohydrazide level at 100 uM incubated overnight by LC-MS analysis. In short, it runs like this: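 Danio rerio HDAC6 catalytic domain 2 (zCD2), 50 μM, in 50 mM HEPES pH 7.5, 100 mM KCl, 1 mM TCEP, 5% glycerol, incubated overnight with 100 μM inhibitor (100 μL). Enzyme-free inhibitor controls run in parallel. Protein precipitated with methanol and filtered. Filtrate analysed by C18 reverse-phase UPLC-MS with a 2-min H2O/MeCN gradient.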

Assay [2] concerns the target T2, Protein deacetylase HDAC6 (Homo sapiens, UniProt Q9UBN7).
T2 sequence (Q9UBN7 whole entry): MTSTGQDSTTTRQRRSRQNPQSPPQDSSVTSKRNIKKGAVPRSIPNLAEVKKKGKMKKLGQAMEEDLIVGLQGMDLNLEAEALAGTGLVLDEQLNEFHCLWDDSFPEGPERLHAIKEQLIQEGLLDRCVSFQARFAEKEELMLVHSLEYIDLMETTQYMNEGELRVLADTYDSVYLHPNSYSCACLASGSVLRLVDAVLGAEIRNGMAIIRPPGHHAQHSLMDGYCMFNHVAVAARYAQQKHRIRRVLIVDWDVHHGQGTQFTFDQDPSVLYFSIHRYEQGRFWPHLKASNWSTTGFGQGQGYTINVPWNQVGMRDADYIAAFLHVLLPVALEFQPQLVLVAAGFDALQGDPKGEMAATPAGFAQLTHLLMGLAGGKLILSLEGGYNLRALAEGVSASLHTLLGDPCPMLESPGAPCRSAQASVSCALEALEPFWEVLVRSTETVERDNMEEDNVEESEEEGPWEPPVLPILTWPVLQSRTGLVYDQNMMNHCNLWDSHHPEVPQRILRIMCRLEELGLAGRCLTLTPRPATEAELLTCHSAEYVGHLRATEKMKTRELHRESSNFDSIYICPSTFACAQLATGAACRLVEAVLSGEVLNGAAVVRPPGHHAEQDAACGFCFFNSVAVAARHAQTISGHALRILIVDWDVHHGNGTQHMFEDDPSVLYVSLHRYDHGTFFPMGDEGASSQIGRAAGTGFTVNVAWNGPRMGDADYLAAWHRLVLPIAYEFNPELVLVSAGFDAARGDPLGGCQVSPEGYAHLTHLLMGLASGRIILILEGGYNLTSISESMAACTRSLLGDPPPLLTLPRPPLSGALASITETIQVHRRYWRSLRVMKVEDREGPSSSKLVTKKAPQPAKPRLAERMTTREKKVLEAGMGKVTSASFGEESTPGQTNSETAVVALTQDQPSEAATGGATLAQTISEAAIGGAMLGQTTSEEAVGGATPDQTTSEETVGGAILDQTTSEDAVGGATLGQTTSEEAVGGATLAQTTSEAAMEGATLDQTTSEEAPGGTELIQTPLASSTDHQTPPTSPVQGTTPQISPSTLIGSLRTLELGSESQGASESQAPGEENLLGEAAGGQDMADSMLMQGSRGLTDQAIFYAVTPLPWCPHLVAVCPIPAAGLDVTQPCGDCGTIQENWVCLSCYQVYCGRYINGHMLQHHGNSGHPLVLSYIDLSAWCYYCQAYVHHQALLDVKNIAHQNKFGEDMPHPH
In words: Inhibition of N-terminal GST tagged human recombinant HDAC6 (1 to 1215 residues) expressed in Sf9 insect cells using Z-Lys(Ac)-AMC as fluorogenic substrate preincubated for 60 mins followed by substrate addition and measured after 90 mins by microplate reader analysis.

In the case of `FC(F)c1nnc(-c2cnc(NCc3ccccc3)nc2)o1`, the Activity in assay [1] was found to be 9 µM. Also, the IC50 in assay [2] was 193 nM.
Take `FC(F)(F)c1nnc(-c2cnc(NCc3ccccc3)nc2)o1`: the Activity in assay [1] came out at 18 µM. Besides, in assay [2], the IC50 was found to be 531 nM.
